Where a SMILES comes first, the peptide text is derived from it. Bridges are numbered along the chain shown (N, C = ends). [ ]: non-standard residue; d: D form. Asu = N[C@@H](CCCCCC(=O)O)C(=O)O
Columns and labels:
Assay type in all cases: functional
[1] = Antiosteoporotic activity in mouse parietal bone assessed as inhibition of parathyroid hormone induced bone resorption by measuring 45Ca release at 20 uM by scintillation counting; parameters: scale not given: the % may be the effect or the level left
Method in brief: (§1)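 Mice aged 2 days received 45CaCl2 (2 μCi) subcutaneously; parietal bones were taken 2 days later and cultured on grids at the gas-liquid interface. Medium was Ham's F-12 with NaHCO3, 1.0 mM CaCl2 and 5% heat-inactivated horse serum, at 37 °C under 5% CO2. After 24 h preculture, bones were exposed to PTH (2×10^-9 M final) plus sample for 6 days, medium changed at day 3. Four bones per group.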

[2] = Antiosteoporotic activity in mouse parietal bone assessed as inhibition of parathyroid hormone induced bone resorption at 200 uM; method in brief: as §1
[3] = Antiosteoporotic activity in mouse parietal bone assessed as inhibition of parathyroid hormone induced bone resorption by measuring 45Ca release at 200 uM by scintillation counting; parameters: scale not given: the % may be the effect or the level left; method in brief: as §1
[4] = Antiosteoporotic activity in mouse parietal bone assessed as inhibition of parathyroid hormone induced bone resorption by measuring 45Ca release by scintillation counting; parameters: scale not given: the % may be the effect or the level left; method in brief: as §1

Compound: C=C[C@@H](CCCCC)O[C@H]1O[C@H](CO[C@@H]2OC[C@H](O)[C@H](O)[C@H]2O)[C@@H](O)[C@H](O)[C@H]1O
- Activity [1]: 23.8%
- inhibition (INH) [2]: 61.6%
- Activity [3]: 20.7%

Compound: CC(C)C[C@H](NC(=O)[C@H](CCCCN)NC(=O)CNC(=O)[C@H](CC(C)C)NC(=O)[C@@H](NC(=O)[C@@H]1CCCCCC(=O)N[C@@H](CO)C(=O)N[C@@H](CC(N)=O)C(=O)N[C@@H](CC(C)C)C(=O)N[C@@H](CO)C(=O)N[C@@H]([C@@H](C)O)C(=O)N1)C(C)C)C(=O)N[C@@H](CO)C(=O)N[C@@H](CCC(N)=O)C(=O)N[C@@H](CCC(=O)O)C(=O)N[C@@H](CC(C)C)C(=O)N[C@@H](Cc1cnc[nH]1)C(=O)N[C@@H](CCCCN)C(=O)N[C@@H](CC(C)C)C(=O)N[C@@H](CCC(N)=O)C(=O)N[C@H](C(=O)N[C@@H](Cc1ccc(O)cc1)C(=O)N1CCC[C@H]1C(=O)N[C@@H](CCCNC(=N)N)C(=O)N[C@H](C(=O)N[C@@H](CC(=O)O)C(=O)N[C@H](C(=O)NCC(=O)N[C@@H](C)C(=O)NCC(=O)N[C@H](C(=O)N1CCC[C@H]1C(N)=O)[C@@H](C)O)C(C)C)[C@@H](C)O)[C@@H](C)O [ELCITONIN] (SNLST[Asu]VLGKLSQELHKLQTYPRTDVGAGTP-NH2; lactam N-6)
- Activity [4]: 18.4%

Compound: CC(=O)[C@H]1[C@@H](OC(=O)CCC(C)CO[C@@H]2O[C@H](CO)[C@@H](O)[C@H](O)[C@H]2O)C[C@H]2[C@@H]3CC=C4C[C@@H](O[C@@H]5O[C@H](CO)[C@@H](O[C@@H]6O[C@@H](C)[C@H](O)[C@@H](O)[C@H]6O)[C@H](O)[C@H]5O[C@@H]5O[C@@H](C)[C@H](O)[C@@H](O)[C@H]5O)CC[C@]4(C)[C@H]3CC[C@@]21C (stereo partly drawn) [HYPOGLAUCIN G]
- Activity [1]: 22.8%
- inhibition (INH) [2]: 66.7%
- Activity [3]: 19.2%

Compound: CO[C@]1(CC[C@@H](C)CO[C@@H]2O[C@H](CO)[C@@H](O)[C@H](O)[C@H]2O)O[C@H]2C[C@H]3[C@@H]4CC=C5C[C@@H](O[C@@H]6O[C@H](CO)[C@@H](O[C@@H]7O[C@@H](C)[C@H](O)[C@@H](O)[C@H]7O)[C@H](O)[C@H]6O[C@@H]6O[C@@H](C)[C@H](O)[C@@H](O)[C@H]6O)CC[C@]5(C)[C@H]4CC[C@]3(C)[C@H]2[C@@H]1C [METHYLPROTODIOSCIN]
- Activity [1]: 24.9%
- inhibition (INH) [2]: 89.9%
- Activity [3]: 17.4%

Compound: CC(C)CC[C@H](O)[C@@H](C)[C@H]1[C@@H](O[C@@H]2O[C@H](CO)[C@@H](O)[C@H](O)[C@H]2O)C[C@H]2[C@@H]3CC=C4C[C@@H](O[C@@H]5O[C@H](CO)[C@@H](O[C@@H]6O[C@@H](C)[C@H](O)[C@@H](O)[C@H]6O)[C@H](O)[C@H]5O[C@@H]5O[C@@H](C)[C@H](O)[C@@H](O)[C@H]5O)CC[C@]4(C)[C@H]3CC[C@]12C [SPONGIOSIDES A]
- Activity [1]: 30.9%
- inhibition (INH) [2]: 63.6%
- Activity [3]: 17.1%

Source: ChEMBL document CHEMBL1159388, “Steroidal glycosides from the rhizomes of Dioscorea spongiosa” (2003)
